Tests used:
Intestine = experiment: Biodistribution in ICR mouse intestine assessed per organ at 370 kBq, iv after 120 mins by gamma-counting analysis; format: ADME, organism-based; details: in vivo, 2 h
Method in brief: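 Male ICR mice (n = 5) got 370 kBq iv in 0.1 mL saline and were decapitated at 2, 30, 60 or 120 min. Whole intestine was γ-counted and expressed as percent injected dose per organ, decay-corrected, mean ± SD.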

Lung [1] = experiment: Biodistribution in ICR mouse lung at 370 kBq, iv after 120 mins by gamma-counting analysis; format: ADME, organism-based; details: in vivo, 2 h
Method in brief: (§1)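 Male ICR mice (n = 5 per group) got 370 kBq tracer in 0.1 mL saline by iv injection. They were decapitated at 2, 30, 60 or 120 min, and organs were weighed and γ-counted. %ID/g was found against diluted aliquots of the injected dose, decay-corrected, and given as mean ± SD.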

Brain [2] = experiment: Biodistribution in ICR mouse brain at 370 kBq, iv after 2 mins by gamma-counting analysis; format: ADME, organism-based; details: in vivo; method in brief: as §1
[3] = Ratio of drug uptake from ICR mouse brain to blood after 60 mins; format: ADME, tissue-based; details: brain and blood
Liver [4] = experiment: Biodistribution in ICR mouse liver at 370 kBq, iv after 30 mins by gamma-counting analysis; format: ADME, organism-based; details: in vivo, 0.5 h; method in brief: as §1
Kidney [5] = experiment: Biodistribution in ICR mouse kidney at 370 kBq, iv after 120 mins by gamma-counting analysis; format: ADME, organism-based; details: in vivo, 2 h; method in brief: as §1
Lung [6] = experiment: Biodistribution in ICR mouse lung at 370 kBq, iv after 30 mins by gamma-counting analysis; format: ADME, organism-based; details: in vivo, 0.5 h; method in brief: as §1
Blood [7] = experiment: Biodistribution in ICR mouse blood at 370 kBq, iv after 2 mins by gamma-counting analysis; format: ADME, organism-based; details: in vivo; method in brief: as §1
Muscle tissue [8] = experiment: Biodistribution in ICR mouse muscle at 370 kBq, iv after 60 mins by gamma-counting analysis in presence of haloperidol relative to control; format: ADME, organism-based; details: in vivo, 1 h
Method in brief: (§2)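 Male ICR mice, n = 5 per group, received saline (0.1 mL) or haloperidol (0.1 mL, 1.0 mg/kg) via tail vein 5 min before the radiotracer (370 kBq, 0.1 mL, iv). Killed by decapitation at 60 min. Tissues were excised, weighed and gamma-counted. Values are % ID/g (stomach as % ID/organ) and percent change versus saline controls, compared by two-tailed independent Student's t test, p ≤ 0.05.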

Spleen [9] = experiment: Biodistribution in ICR mouse spleen at 370 kBq, iv after 60 mins by gamma-counting analysis; format: ADME, organism-based; details: in vivo, 1 h
Method in brief: (§3)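 Male ICR mice, n = 5 per time point, given the radiotracer in saline (370 kBq, 0.1 mL) by intravenous injection. Killed by decapitation at 2, 30, 60 or 120 min. Organs were excised, weighed and gamma-counted with decay correction. Uptake is expressed as % injected dose per gram of wet tissue against diluted standards of the injected material; stomach and intestine are expressed as % injected dose per organ. Mean ± SD.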

Blood [10] = experiment: Biodistribution in ICR mouse blood at 370 kBq, iv after 60 mins by gamma-counting analysis; format: ADME, organism-based; details: in vivo, 1 h; method in brief: as §1
Heart = experiment: Biodistribution in ICR mouse heart at 370 kBq, iv after 60 mins by gamma-counting analysis; format: ADME, organism-based; details: in vivo, 1 h; method in brief: as §1
Bone [11] = experiment: Biodistribution in ICR mouse bone at 370 kBq, iv after 60 mins by gamma-counting analysis; format: ADME, organism-based, Bone element; details: in vivo, 1 h; method in brief: as §1
Muscle tissue [12] = experiment: Biodistribution in ICR mouse muscle at 370 kBq, iv after 30 mins by gamma-counting analysis; format: ADME, organism-based; details: in vivo, 0.5 h; method in brief: as §3
Muscle tissue [13] = experiment: Biodistribution in ICR mouse muscle at 370 kBq, iv after 2 mins by gamma-counting analysis; format: ADME, organism-based; details: in vivo; method in brief: as §3
Bone [14] = experiment: Biodistribution in ICR mouse bone at 370 kBq, iv after 30 mins by gamma-counting analysis; format: ADME, organism-based, Bone element; details: in vivo, 0.5 h; method in brief: as §1
Spleen [15] = experiment: Biodistribution in ICR mouse spleen at 370 kBq, iv after 2 mins by gamma-counting analysis; format: ADME, organism-based; details: in vivo; method in brief: as §3
Kidney [16] = experiment: Biodistribution in ICR mouse kidney at 370 kBq, iv after 60 mins by gamma-counting analysis in presence of haloperidol relative to control; format: ADME, organism-based; details: in vivo, 1 h
Method in brief: (§4)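 Male ICR mice (n = 5) got saline or haloperidol (0.1 mL, 1.0 mg/kg) via tail vein 5 min before 370 kBq tracer iv. Tissues were taken 60 min later and γ-counted as %ID/g (intestine as %ID/organ). Control and blocked groups were compared by two-tailed independent Student's t test, p ≤ 0.05.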

Brain [17] = experiment: Biodistribution in ICR mouse brain at 370 kBq, iv after 120 mins by gamma-counting analysis; format: ADME, organism-based; details: in vivo, 2 h; method in brief: as §1
Liver [18] = experiment: Biodistribution in ICR mouse liver at 370 kBq, iv after 60 mins by gamma-counting analysis in presence of haloperidol relative to control; format: ADME, organism-based; details: in vivo, 1 h; method in brief: as §4
Lung [19] = experiment: Biodistribution in ICR mouse lung at 370 kBq, iv after 60 mins by gamma-counting analysis; format: ADME, organism-based; details: in vivo, 1 h; method in brief: as §3
Bone [20] = experiment: Biodistribution in ICR mouse bone at 370 kBq, iv after 60 mins by gamma-counting analysis in presence of haloperidol relative to control; format: ADME, organism-based, Bone element; details: in vivo, 1 h; method in brief: as §4
Spleen [21] = experiment: Biodistribution in ICR mouse spleen at 370 kBq, iv after 60 mins by gamma-counting analysis in presence of haloperidol relative to control; format: ADME, organism-based; details: in vivo, 1 h; method in brief: as §2
Blood [22] = experiment: Biodistribution in ICR mouse blood assessed as radiotracer accumulation at 370 kBq, iv after 60 minutes by gamma-counting analysis in presence of SA4503; format: ADME, organism-based; details: in vivo, 1 h
Method in brief: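 Male ICR mice got saline or SA4503 (0.1 mL; 2, 5, 10 or 2.2 μmol/kg) via tail vein 5 min before 370 kBq tracer (0.1 mL) iv. They were decapitated at 60 min and tissues γ-counted. Percent change was taken against saline controls, with two-tailed Student's t test, p ≤ 0.05.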

Hypothalamus = experiment: Drug uptake in Sprague-Dawley rat hypothalamus at 12.2 MBq, iv after 60 mins by autoradiography; format: ADME, organism-based; details: in vivo, 1 h
Method in brief: (§5)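 [¹⁸F]-labelled tracer (0.2 mL, 12.2 MBq) given intravenously to conscious Sprague-Dawley rats (n = 3). Each rat was killed by cervical dislocation 60 min after injection. The brain was removed and frozen in liquid nitrogen, and 20 μm coronal sections were cut on a cryostat for ex vivo autoradiography of regional radioactivity.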

Rattus norvegicus [23] = experiment: Biodistribution in Sprague-Dawley rat pontine reticular nucleus at 23 MBq, iv after 60 mins by microPET imaging/CT study in presence of haloperidol; format: ADME, organism-based; details: in vivo, 1 h
Method in brief: (§6)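 Sprague-Dawley rats under isoflurane (1.5–2.5%) in oxygen received 23 MBq radiotracer (0.2 mL saline) via tail vein. Blocking animals were pre-injected with haloperidol (0.2 mL, 1 mg/kg) 5 min before the tracer. MicroPET emission was acquired for 30 min starting 60 min post-injection, followed by a 5 min CT scan; images were summed over 60–90 min.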

Cortex [24] = experiment: Drug uptake in Sprague-Dawley rat cortex at 12.2 MBq, iv after 60 mins by autoradiography; format: ADME, organism-based; details: in vivo, 1 h; method in brief: as §5
[25] = Stability of the compound in mouse plasma at 37 degC up to 4 hrs; format: ADME, cell-free
Method in brief: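 The radiotracer (3.7 MBq in 100 μL water) was added to 1 mL of freshly prepared murine plasma and incubated at 37 °C for 4 h. Radiochemical purity was assayed by HPLC at 1, 2 and 4 h.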

Rattus norvegicus [26] = experiment: Biodistribution in Sprague-Dawley rat internal capsule at 23 MBq, iv after 60 mins by microPET imaging/CT study in presence of haloperidol; format: ADME, organism-based; details: in vivo, 1 h; method in brief: as §6
Cortex [27] = experiment: Biodistribution in Sprague-Dawley rat cortex at 23 MBq, iv after 60 mins by microPET imaging/CT study in presence of haloperidol; format: ADME, organism-based; details: in vivo, 1 h; method in brief: as §6

Structure (SMILES)	Drug uptake (Intestine) [%ID]	Drug uptake (Lung [1]) [% ID/g]	Drug uptake (Brain [2]) [% ID/g]	Kp at 1 h [3]	Drug uptake (Liver [4]) [% ID/g]	Drug uptake (Kidney [5]) [% ID/g]	Drug uptake (Lung [6]) [% ID/g]	Drug uptake (Blood [7]) [% ID/g]	Drug uptake (Muscle tissue [8]) [%]	Drug uptake (Spleen [9]) [% ID/g]	Drug uptake (Blood [10]) [% ID/g]	Drug uptake (Heart) [% ID/g]	Drug uptake (Bone [11]) [% ID/g]	Drug uptake (Muscle tissue [12]) [% ID/g]	Drug uptake (Muscle tissue [13]) [% ID/g]	Drug uptake (Bone [14]) [% ID/g]	Drug uptake (Spleen [15]) [% ID/g]	Drug uptake (Kidney [16]) [%]	Drug uptake (Brain [17]) [% ID/g]	Drug uptake (Liver [18]) [%]	also measured
[18F]CCOCCOCCOc1ccc(CN2CCC3(CC2)OCc2ccccc23)cc1	4.04	3.16	5.79	1.4	8.67	3.96	4.46	1.97	17	5.43	3.35	3.43	4.51	2.42	3.22	4.1	5.35	11	3.91	-36	Drug uptake (Lung [19]): 3.73 % ID/g; Drug uptake (Bone [20]): -26%; Drug uptake (Spleen [21]): -32%
[18F]CCOc1ccc(CN2CCC3(CC2)OCc2ccccc23)cc1	7.17	16.2	8.07	11.4	15.3	9.55	25.89	1.71	-20	8.52	0.8	10.74	4.27	4.59	5.45	3.3	4.84	-47	8.99	-64	Drug uptake (Blood [22]): Active; Drug uptake (Hypothalamus): Active; Drug uptake (Rattus norvegicus [23]): Active; Drug uptake (Cortex [24]): Active; Stability [25]: Stable; Drug uptake (Rattus norvegicus [26]): Active; Drug uptake (Cortex [27]): Active; Drug uptake (Lung [19]): 25.21 % ID/g; Drug uptake (Bone [20]): 18%; Drug uptake (Spleen [21]): 5%
